# Data taken from ChEMBL document CHEMBL1123837, “1-Amino-substituted 4-methyl-5H-pyrido[3',4':4,5]pyrrolo[3,2-c]pyridines: a new class of antineoplastic agents” (J Med Chem, 1987).
# How the values were obtained:
# Calf thymus DNA = experiment: Binding affinity for DNA by ethidium bromide displacement assay; format: nucleic-acid assay; conditions: Bos taurus
# Summary of the method: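 Competitive ethidium bromide displacement with calf thymus DNA at 10 µg/mL in 20 mM Na phosphate buffer, 0.1 M NaCl, 1 mM EDTA, pH 7.4. The apparent DNA affinity constant is given in 10^6 M^-1 ± standard deviation, from 6 values across two independent experiments.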
# Mus musculus [1] = experiment: In vivo antitumor activity was evaluated on L1210 leukemia model and percent of treated/control of tumor cells was determined at 80 mg/kg dosage concentration.; format: functional
# Summary of the method: (§1)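 Following NCI protocols, 10^5 viable L1210 leukemia cells were inoculated ip on day 0 into male or female CDF1 hybrid mice, 10 per test group. Compounds in distilled water were dosed ip (0.1 mL/10 g body weight) daily on days 1–5. T/C = median survival day of treated mice / median survival day of negative controls × 100.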
# Mus musculus [2] = experiment: In vivo antitumor activity was evaluated on L1210 leukemia model and percent of treated/control of tumor cells was determined at 15 mg/kg dosage concentration.; format: functional; summary of the method: as §1
# Mus musculus [3] = experiment: In vivo antitumor activity was evaluated on L1210 leukemia model and percent of treated/control of tumor cells was determined at 2.5 mg/kg dosage concentration; format: functional; summary of the method: as §1
# Mus musculus [4] = experiment: In vivo antitumor activity was evaluated on L1210 leukemia model and percent of treated/control of tumor cells was determined at 30 mg/kg dosage concentration; format: functional; summary of the method: as §1
# Mus musculus [5] = experiment: In vivo antitumor activity was evaluated on L1210 leukemia model and percent of treated/control of tumor cells was determined at 5 mg/kg dosage concentration; format: functional; summary of the method: as §1
# Mus musculus [6] = experiment: In vivo antitumor activity was evaluated on L1210 leukemia model and percent of treated/control of tumor cells was determined at 60 mg/kg dosage concentration.; format: functional; summary of the method: as §1
# Mus musculus [7] = experiment: In vivo antitumor activity was determined against P388 leukemia cells expressed as number of; format: functional
# Summary of the method: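 P388 leukemia, 10^6 viable cells inoculated ip on day 0 into CDF1 hybrid male or female mice, 10 mice per group. Compounds were given ip in distilled water (0.1 mL/10 g body weight) at various doses on days 1-5. Vehicle controls were treated the same way. NCI protocols were followed.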
# Mus musculus [8] = experiment: In vivo antitumor activity was evaluated on L1210 leukemia model and number of survivors (animals) was determined at 15 mg/kg dosage concentration; number of survivors given as 0/10; format: functional
# Summary of the method: (§2)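 L1210 leukemia, 10^5 viable cells inoculated ip on day 0 into CDF1 hybrid male or female mice, 10 mice per group. Compounds were given ip in distilled water (0.1 mL/10 g body weight) on days 1-5. Vehicle controls were treated the same way. NCI protocols were followed. T/C = median survival day of treated mice / median survival day of vehicle controls × 100.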
# Mus musculus [9] = experiment: In vivo antitumor activity was evaluated on L1210 leukemia model and number of survivors (animals) was determined at 2.5 mg/kg dosage concentration; number of survivors given as 0/10; format: functional; summary of the method: as §2
# Mus musculus [10] = experiment: In vivo antitumor activity was evaluated on L1210 leukemia model and number of survivors (animals) was determined at 30 mg/kg dosage concentration; number of survivors given as 0/10; format: functional; summary of the method: as §2
# Mus musculus [11] = experiment: In vivo antitumor activity was evaluated on L1210 leukemia model and number of survivors (animals) was determined at 5 mg/kg dosage concentration; number of survivors given as 0/10; format: functional; summary of the method: as §2
# Mus musculus [12] = experiment: In vivo antitumor activity was evaluated on L1210 leukemia model and number of survivors (animals) was determined at 60 mg/kg dosage concentration; number of survivors given as 1/10; format: functional; summary of the method: as §2
# Mus musculus [13] = experiment: In vivo antitumor activity was evaluated on L1210 leukemia model and number of survivors (animals) was determined at 80 mg/kg dosage concentration; number of survivors given as 0/10; format: functional; summary of the method: as §2
# Mus musculus [14] = experiment: In vivo antitumor activity was evaluated on L1210 leukemia model and weight change in tumors was determined at 5 mg/kg dosage concentration; format: functional
# Mus musculus [15] = experiment: In vivo antitumor activity was evaluated on L1210 leukemia model and weight change in tumors was determined at 60 mg/kg dosage concentration.; format: functional
# Mus musculus [16] = experiment: In vivo antitumor activity was evaluated on L1210 leukemia model and weight change in tumors was determined at 80 mg/kg dosage concentration.; format: functional
# Mus musculus [17] = experiment: In vivo antitumor activity was evaluated on L1210 leukemia model and weight change in tumors was determined at 30 mg/kg dosage concentration; format: functional
# Mus musculus [18] = experiment: In vivo antitumor activity was evaluated on L1210 leukemia model and median survival day was determined at 15 mg/kg dosage concentration.; format: functional; summary of the method: as §2
# Mus musculus [19] = experiment: In vivo antitumor activity was evaluated on L1210 leukemia model and median survival day was determined at 2.5 mg/kg dosage concentration; format: functional; summary of the method: as §2
# Mus musculus [20] = experiment: In vivo antitumor activity was evaluated on L1210 leukemia model and median survival day was determined at 30 mg/kg dosage concentration; format: functional; summary of the method: as §2
# Mus musculus [21] = experiment: In vivo antitumor activity was evaluated on L1210 leukemia model and median survival day was determined at 60 mg/kg dosage concentration.; format: functional; summary of the method: as §2
# Mus musculus [22] = experiment: In vivo antitumor activity was evaluated on L1210 leukemia model and median survival day was determined at 80 mg/kg dosage concentration.; format: functional; summary of the method: as §2
# Mus musculus [23] = experiment: In vivo antitumor activity was evaluated on L1210 leukemia model and weight change in tumors was determined at 15 mg/kg dosage concentration.; format: functional
# Mus musculus [24] = experiment: In vivo antitumor activity was evaluated on L1210 leukemia model and weight change in tumors was determined at 2.5 mg/kg dosage concentration; format: functional
# Mus musculus [25] = experiment: In vivo antitumor activity was determined against P388 leukemia cells expressed as treated/control at the dosage of 10 mg/kg; format: functional
# Summary of the method: (§3)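 Following NCI protocols, 10^6 viable P388 leukemia cells were inoculated ip on day 0 into male or female CDF1 hybrid mice, 10 per test group. Compounds in distilled water were given ip (0.1 mL/10 g body weight) at various doses on days 1–5. T/C = median survival day of treated / median survival day of negative controls × 100.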
# Mus musculus [26] = experiment: In vivo antitumor activity was determined against P388 leukemia cells expressed as treated/control at the dosage of 20 mg/kg; format: functional; summary of the method: as §3
# Mus musculus [27] = experiment: In vivo antitumor activity was determined against P388 leukemia cells expressed as treated/control at the dosage of 40 mg/kg; format: functional; summary of the method: as §3
# Mus musculus [28] = experiment: In vivo antitumor activity was determined against P388 leukemia cells expressed as treated/control at the dosage of 50 mg/kg; format: functional; summary of the method: as §3
# Mus musculus [29] = experiment: In vivo antitumor activity was evaluated on L1210 leukemia model and median survival day was determined at 5 mg/kg dosage concentration; format: functional; summary of the method: as §2
compound,measurement,setting,value
CCN(CC)CCCNc1ncc(C)c2c1c1cnccc1n2C,K aff,Calf thymus DNA,40000 M⁻¹
same,T/C,Mus musculus [1],99%
same,T/C,Mus musculus [2],149%
same,T/C,Mus musculus [3],118%
same,T/C,Mus musculus [4],187.5%
same,T/C,Mus musculus [5],138%
same,T/C,Mus musculus [6],196%
same,Survivors,Mus musculus [7],3
same,Survivors,Mus musculus [8],0
same,Survivors,Mus musculus [9],0
same,Survivors,Mus musculus [10],0
same,Survivors,Mus musculus [11],0
same,Survivors,Mus musculus [12],1
same,Survivors,Mus musculus [13],0
same,Weight changes,Mus musculus [14],-0.3 g
same,Weight changes,Mus musculus [15],-2.3 g
same,Weight changes,Mus musculus [16],-2.3 g
same,Weight changes,Mus musculus [17],0.2 g
same,Median survival day,Mus musculus [18],13.75
same,Median survival day,Mus musculus [19],10.9
same,Median survival day,Mus musculus [20],17.25
same,Median survival day,Mus musculus [21],18
same,Median survival day,Mus musculus [22],9.1
same,Weight changes,Mus musculus [23],0.8 g
same,Weight changes,Mus musculus [24],0.7 g
same,T/C,Mus musculus [25],147
same,T/C,Mus musculus [26],164
same,T/C,Mus musculus [27],172
same,T/C,Mus musculus [28],207
same,Median survival day,Mus musculus [29],12.75
